Assay [1] has as its system Rattus norvegicus. The experiment in a line: Percent growth hormone releasing activity in anesthetized rat relative to hpGRF (1-29)NH2. The format is functional. The gist of the method:
(§1)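 In pentobarbital-anesthetized male Charles River rats (6–9/group), two subcutaneous analogue doses and GRF(1-29)NH₂ reference doses were given. Plasma GH was measured by radioimmunoassay in jugular blood taken 15 min post-injection. Relative potency with 95% confidence limits came from a four-point assay design by Pugsley's method. Not active means no activity at the doses tested.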

The subject of assay [2] is Rattus norvegicus. The experiment in a line: Effect on plasma growth hormone in anesthetized rat at a dose of 5 ug/100 g of body weight. The format is functional. Put shortly: (§2)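 Male Charles River rats (175–350 g) anesthetized with sodium pentobarbital (6 mg/100 g body wt); 30 min later, 6–9 per group received a single subcutaneous 0.5-mL injection of saline, GRF(1-29)NH₂ reference, or one of two analogue doses. Jugular vein blood was drawn 15 min post-injection, and plasma GH was measured by radioimmunoassay, reported as ng/mL ± SE.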

Assay [3] concerns Rattus norvegicus. The experiment in a line: Effect on plasma growth hormone in anesthetized rat at a dose of 25 ug/100 g of body weight. The format is functional. The gist of the method:
as §2

For assay [4], the system named is Rattus norvegicus. The experiment in a line: Percent growth hormone releasing activity in anesthetized rat relative to hpGRF (1-29)NH2; Not active. Format: functional, organism-based. The gist of the method:
as §1

Calls of active or inactive are those of the source.

As for `CC[C@H](C)[C@H](NC(=O)[C@H](C)NC(=O)[C@H](CC(=O)O)NC(=O)[C@@H](C)NC(=O)[C@@H](N)Cc1ccc(O)cc1)C(=O)N[C@@H](Cc1ccccc1)C(=O)N[C@H](C(=O)N[C@@H](CC(N)=O)C(=O)N[C@@H](CO)C(=O)N[C@@H](Cc1ccc(O)cc1)C(=O)N[C@@H](CCCN=C(N)N)C(=O)N[C@@H](CCCCN)C(=O)N[C@H](C(=O)N[C@@H](CC(C)C)C(=O)NCC(=O)N[C@@H](CCC(N)=O)C(=O)N[C@@H](CC(C)C)C(=O)N[C@@H](CO)C(=O)N[C@@H](C)C(=O)N[C@@H](CCCN=C(N)N)C(=O)N[C@@H](CCCCN)C(=O)N[C@@H](CC(C)C)C(=O)N[C@@H](CC(C)C)C(=O)N[C@@H](CCC(N)=O)C(=O)N[C@@H](CC(=O)O)C(=O)N[C@H](C(=O)N[C@@H](CCSC)C(=O)N[C@@H](CO)C(=O)N[C@@H](CCCN=C(N)N)C(N)=O)[C@@H](C)CC)C(C)C)[C@@H](C)O`, the Activity with Rattus norvegicus [1] is given as 5146%.

In turn, `CC[C@H](C)[C@H](NC(=O)[C@H](C)NC(=O)[C@H](CC(=O)O)NC(=O)[C@H](C)NC(=O)[C@H](Cc1ccc(O)cc1)NC(C)=O)C(=O)N[C@@H](Cc1ccccc1)C(=O)N[C@H](C(=O)N[C@@H](CC(N)=O)C(=O)N[C@@H](CO)C(=O)N[C@@H](Cc1ccc(O)cc1)C(=O)N[C@@H](CCCN=C(N)N)C(=O)N[C@@H](CCCCN)C(=O)N[C@H](C(=O)N[C@@H](CC(C)C)C(=O)NCC(=O)N[C@@H](CCC(N)=O)C(=O)N[C@@H](CC(C)C)C(=O)N[C@@H](CO)C(=O)N[C@@H](C)C(=O)N[C@@H](CCCN=C(N)N)C(=O)N[C@@H](CCCCN)C(=O)N[C@@H](CC(C)C)C(=O)N[C@@H](CC(C)C)C(=O)N[C@@H](CCC(N)=O)C(=O)N[C@@H](CC(=O)O)C(=O)N[C@H](C(=O)N[C@@H](CCSC)C(=O)N[C@@H](CO)C(=O)N[C@@H](CCCN=C(N)N)C(N)=O)[C@@H](C)CC)C(C)C)[C@@H](C)O` yielded an Activity in the assay with Rattus norvegicus [1] of 1224%. On the same count and under the same terms, to `CC[C@H](C)[C@H](NC(=O)[C@H](C)NC(=O)[C@H](CC(=O)O)NC(=O)[C@@H](C)NC(=O)[C@@H](Cc1ccc(O)cc1)NC(C)=O)C(=O)N[C@@H](Cc1ccccc1)C(=O)N[C@H](C(=O)N[C@@H](CC(N)=O)C(=O)N[C@@H](CO)C(=O)N[C@@H](Cc1ccc(O)cc1)C(=O)N[C@@H](CCCN=C(N)N)C(=O)N[C@@H](CCCCN)C(=O)N[C@H](C(=O)N[C@@H](CC(C)C)C(=O)NCC(=O)N[C@@H](CCC(N)=O)C(=O)N[C@@H](CC(C)C)C(=O)N[C@@H](CO)C(=O)N[C@@H](C)C(=O)N[C@@H](CCCN=C(N)N)C(=O)N[C@@H](CCCCN)C(=O)N[C@@H](CC(C)C)C(=O)N[C@@H](CC(C)C)C(=O)N[C@@H](CCC(N)=O)C(=O)N[C@@H](CC(=O)O)C(=O)N[C@H](C(=O)N[C@@H](CCSC)C(=O)N[C@@H](CO)C(=O)N[C@@H](CCCN=C(N)N)C(N)=O)[C@@H](C)CC)C(C)C)[C@@H](C)O` (stereo in doubt; 1) belongs 993%; to `CC[C@H](C)[C@H](NC(=O)[C@H](C)NC(=O)[C@H](CC(=O)O)NC(=O)[C@@H](C)NC(=O)[C@@H](Cc1ccc(O)cc1)NC(C)=O)C(=O)N[C@@H](Cc1ccccc1)C(=O)N[C@H](C(=O)N[C@@H](CC(N)=O)C(=O)N[C@@H](CO)C(=O)N[C@@H](Cc1ccc(O)cc1)C(=O)N[C@@H](CCCN=C(N)N)C(=O)N[C@@H](CCCCN)C(=O)N[C@H](C(=O)N[C@@H](CC(C)C)C(=O)NCC(=O)N[C@@H](CCC(N)=O)C(=O)N[C@@H](CC(C)C)C(=O)N[C@@H](CO)C(=O)N[C@@H](C)C(=O)N[C@@H](CCCN=C(N)N)C(=O)N[C@@H](CCCCN)C(=O)N[C@@H](CC(C)C)C(=O)N[C@@H](CC(C)C)C(=O)N[C@@H](CCC(N)=O)C(=O)N[C@@H](CC(=O)O)C(=O)N[C@H](C(=O)N[C@@H](CCSC)C(=O)N[C@@H](CO)C(=O)N[C@@H](CCCN=C(N)N)C(N)=O)[C@@H](C)CC)C(C)C)[C@@H](C)O` (stereo in doubt; 3), 670%.

For `CC[C@H](C)[C@H](NC(=O)[C@H](C)NC(=O)[C@H](CC(=O)O)NC(=O)[C@@H](C)NC(=O)[C@@H](Cc1ccc(O)cc1)NC(C)=O)C(=O)N[C@@H](Cc1ccccc1)C(=O)N[C@H](C(=O)N[C@@H](CC(N)=O)C(=O)N[C@@H](CO)C(=O)N[C@@H](Cc1ccc(O)cc1)C(=O)N[C@@H](CCCN=C(N)N)C(=O)N[C@@H](CCCCN)C(=O)N[C@H](C(=O)N[C@@H](CC(C)C)C(=O)NCC(=O)N[C@@H](CCC(N)=O)C(=O)N[C@@H](CC(C)C)C(=O)N[C@@H](CO)C(=O)N[C@@H](C)C(=O)N[C@@H](CCCN=C(N)N)C(=O)N[C@@H](CCCCN)C(=O)N[C@@H](CC(C)C)C(=O)N[C@@H](CC(C)C)C(=O)N[C@@H](CCC(N)=O)C(=O)N[C@@H](CC(=O)O)C(=O)N[C@H](C(=O)N[C@@H](CCSC)C(=O)N[C@@H](CO)C(=O)N[C@@H](CCCN=C(N)N)C(N)=O)[C@@H](C)CC)C(C)C)[C@@H](C)O` (stereo in doubt; 4), the Activity came to 805 ng/mL with Rattus norvegicus [2], 110% in the assay with Rattus norvegicus [1] and 2234 ng/mL in the assay with Rattus norvegicus [3]. For `CC[C@H](C)[C@H](NC(=O)[C@H](C)NC(=O)[C@H](CC(=O)O)NC(=O)[C@@H](C)NC(=O)[C@@H](Cc1ccc(O)cc1)NC(C)=O)C(=O)N[C@@H](Cc1ccccc1)C(=O)N[C@H](C(=O)N[C@@H](CC(N)=O)C(=O)N[C@@H](CO)C(=O)N[C@@H](Cc1ccc(O)cc1)C(=O)N[C@@H](CCCN=C(N)N)C(=O)N[C@@H](CCCCN)C(=O)N[C@H](C(=O)N[C@@H](CC(C)C)C(=O)NCC(=O)N[C@@H](CCC(N)=O)C(=O)N[C@@H](CC(C)C)C(=O)N[C@@H](CO)C(=O)N[C@@H](C)C(=O)N[C@@H](CCCN=C(N)N)C(=O)N[C@@H](CCCCN)C(=O)N[C@@H](CC(C)C)C(=O)N[C@@H](CC(C)C)C(=O)N[C@@H](CCC(N)=O)C(=O)N[C@@H](CC(=O)O)C(=O)N[C@H](C(=O)N[C@@H](CCSC)C(=O)N[C@@H](CO)C(=O)N[C@@H](CCCN=C(N)N)C(N)=O)[C@@H](C)CC)C(C)C)[C@@H](C)O` (stereo in doubt; 6) [listing 1 of 2 here], the Activity in the assay with Rattus norvegicus [2] stood at 324 ng/mL; in the assay on Rattus norvegicus [3], 374 ng/mL.

For the compound `CC[C@H](C)[C@H](NC(=O)[C@H](C)NC(=O)[C@H](CC(=O)O)NC(=O)[C@@H](C)NC(=O)[C@@H](Cc1ccc(O)cc1)NC(C)=O)C(=O)N[C@@H](Cc1ccccc1)C(=O)N[C@H](C(=O)N[C@@H](CC(N)=O)C(=O)N[C@@H](CO)C(=O)N[C@@H](Cc1ccc(O)cc1)C(=O)N[C@@H](CCCN=C(N)N)C(=O)N[C@@H](CCCCN)C(=O)N[C@H](C(=O)N[C@@H](CC(C)C)C(=O)NCC(=O)N[C@@H](CCC(N)=O)C(=O)N[C@@H](CC(C)C)C(=O)N[C@@H](CO)C(=O)N[C@@H](C)C(=O)N[C@@H](CCCN=C(N)N)C(=O)N[C@@H](CCCCN)C(=O)N[C@@H](CC(C)C)C(=O)N[C@@H](CC(C)C)C(=O)N[C@@H](CCC(N)=O)C(=O)N[C@@H](CC(=O)O)C(=O)N[C@H](C(=O)N[C@@H](CCSC)C(=O)N[C@@H](CO)C(=O)N[C@@H](CCCN=C(N)N)C(N)=O)[C@@H](C)CC)C(C)C)[C@@H](C)O` (stereo in doubt; 6) [listing 2 of 2 here], in the assay with Rattus norvegicus [4], the outcome was inactive. As to `CC[C@H](C)[C@H](NC(=O)[C@H](C)NC(=O)[C@H](CC(=O)O)NC(=O)[C@@H](C)NC(=O)[C@@H](Cc1ccc(O)cc1)NC(C)=O)C(=O)N[C@@H](Cc1ccccc1)C(=O)N[C@H](C(=O)N[C@@H](CC(N)=O)C(=O)N[C@@H](CO)C(=O)N[C@@H](Cc1ccc(O)cc1)C(=O)N[C@@H](CCCN=C(N)N)C(=O)N[C@@H](CCCCN)C(=O)N[C@H](C(=O)N[C@@H](CC(C)C)C(=O)NCC(=O)N[C@@H](CCC(N)=O)C(=O)N[C@@H](CC(C)C)C(=O)N[C@@H](CO)C(=O)N[C@@H](C)C(=O)N[C@@H](CCCN=C(N)N)C(=O)N[C@@H](CCCCN)C(=O)N[C@@H](CC(C)C)C(=O)N[C@@H](CC(C)C)C(=O)N[C@@H](CCC(N)=O)C(=O)N[C@@H](CC(=O)O)C(=O)N[C@H](C(=O)N[C@@H](CCSC)C(=O)N[C@@H](CO)C(=O)N[C@@H](CCCN=C(N)N)C(N)=O)[C@@H](C)CC)C(C)C)[C@@H](C)O` (stereo in doubt; 7) [listing 1 of 2 here], the Activity in the assay on Rattus norvegicus [2] was found to be 213 ng/mL; in the assay on Rattus norvegicus [3], 328 ng/mL. For the compound `CC[C@H](C)[C@H](NC(=O)[C@H](C)NC(=O)[C@H](CC(=O)O)NC(=O)[C@@H](C)NC(=O)[C@@H](Cc1ccc(O)cc1)NC(C)=O)C(=O)N[C@@H](Cc1ccccc1)C(=O)N[C@H](C(=O)N[C@@H](CC(N)=O)C(=O)N[C@@H](CO)C(=O)N[C@@H](Cc1ccc(O)cc1)C(=O)N[C@@H](CCCN=C(N)N)C(=O)N[C@@H](CCCCN)C(=O)N[C@H](C(=O)N[C@@H](CC(C)C)C(=O)NCC(=O)N[C@@H](CCC(N)=O)C(=O)N[C@@H](CC(C)C)C(=O)N[C@@H](CO)C(=O)N[C@@H](C)C(=O)N[C@@H](CCCN=C(N)N)C(=O)N[C@@H](CCCCN)C(=O)N[C@@H](CC(C)C)C(=O)N[C@@H](CC(C)C)C(=O)N[C@@H](CCC(N)=O)C(=O)N[C@@H](CC(=O)O)C(=O)N[C@H](C(=O)N[C@@H](CCSC)C(=O)N[C@@H](CO)C(=O)N[C@@H](CCCN=C(N)N)C(N)=O)[C@@H](C)CC)C(C)C)[C@@H](C)O` (stereo in doubt; 7) [listing 2 of 2 here], the result in the assay on Rattus norvegicus [4] was inactive.

Values taken from ChEMBL document CHEMBL1122887, “Structure-activity studies on the N-terminal region of growth hormone releasing factor” (1985).
